Hits are enriched below; roughly 3.6% of the tested compounds scored in any of these assays.
IMP-1 inh: IMP-1 metallo-beta-lactamase inhibitors, primary screen, biochemical, epi-absorbance readout, Pseudomonas aeruginosa enzyme; purified IMP-1, nitrocefin hydrolysis, epi-absorbance fluorescence; inhibition, % at 5.6 µM; hit rate 0.45% among 290,000; AID 1556, 2009;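 active = inhibition above the mean plus 3 SD of all compounds in the same screening run, cut at about 4.5% in these data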
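Material – recombinant IMP-1 enzyme, purified · Amount – IMP-1 0.2 nM before substrate addition · Medium – HEPES buffer pH 7.1 with ZnSO4 and Brij 35 · Timing – 25 °C, 15 min preincubation, 25 min reaction · Measured by – plate fluorescence quenching by hydrolysis product, ex 480/em 530 nm · Read-out – percent enzyme inhibition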
VIM-2 inh: VIM-2 metallo-beta-lactamase inhibitors, primary screen, biochemical, epi-absorbance readout, Pseudomonas aeruginosa enzyme. inhibition, % at 5.6 µM. purified VIM-2, nitrocefin hydrolysis, epi-absorbance fluorescence. hit rate 0.89% among 290,000;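 active = inhibition above the mean of all tested compounds plus 3 SD, cutoff set per screening run, cut at about 7.5% in these data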;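 note: red hydrolysis product quenches plate fluorescence so inhibitors raise well fluorescence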
PAFAH2 inh: PAFAH2 enzyme inhibitors, primary screen, biochemical, fluorescence polarization, human | inhibition, % at 3.39 µM | hit rate 0.99% among 340,000 | recombinant PAFAH2, FP-rhodamine activity probe | Platelet-activating factor acetylhydrolase 2, cytoplasmic (Homo sapiens), Q99487;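 active = inhibition above the mean over all tested compounds plus 3 SD, cut at about 30% in these data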;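 note: inhibitors block probe labeling of enzyme so polarization drops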
PAFAH1B3 inh: PAFAH1B3 enzyme inhibitors, primary screen, biochemical, fluorescence polarization, human. hit rate 0.28% among 340,000. recombinant PAFAH1B3, FP-rhodamine probe. AID 492972, 2010. inhibition, % at 3.39 µM. Platelet-activating factor acetylhydrolase IB subunit alpha1 (Homo sapiens), Q15102;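 active = inhibition above the screen-wide average of all tested compounds plus 3 SD, cut at about 25% in these data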
Target sequence (Q15102 whole entry, looked up): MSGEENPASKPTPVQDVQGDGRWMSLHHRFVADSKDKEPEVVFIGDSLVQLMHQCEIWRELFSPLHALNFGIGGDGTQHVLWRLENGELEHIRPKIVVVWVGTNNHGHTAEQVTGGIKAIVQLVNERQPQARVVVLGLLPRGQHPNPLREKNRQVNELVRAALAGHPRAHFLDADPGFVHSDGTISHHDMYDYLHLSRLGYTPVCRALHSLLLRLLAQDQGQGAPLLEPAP
pPAFAH inh: pPAFAH enzyme inhibitors, primary screen, biochemical, fluorescence polarization, human; recombinant pPAFAH, FP-rhodamine probe fluorescence polarization; inhibition, % at 3.39 µM; hit rate 1.5% among 330,000; AID 463082, 2010;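 active = inhibition above the mean inhibition across the screen plus 3 SD, cut at about 25% in these data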;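 note: inhibitors block binding of the rhodamine activity-based probe so polarization drops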
Target sequence (Q13093 whole entry, looked up): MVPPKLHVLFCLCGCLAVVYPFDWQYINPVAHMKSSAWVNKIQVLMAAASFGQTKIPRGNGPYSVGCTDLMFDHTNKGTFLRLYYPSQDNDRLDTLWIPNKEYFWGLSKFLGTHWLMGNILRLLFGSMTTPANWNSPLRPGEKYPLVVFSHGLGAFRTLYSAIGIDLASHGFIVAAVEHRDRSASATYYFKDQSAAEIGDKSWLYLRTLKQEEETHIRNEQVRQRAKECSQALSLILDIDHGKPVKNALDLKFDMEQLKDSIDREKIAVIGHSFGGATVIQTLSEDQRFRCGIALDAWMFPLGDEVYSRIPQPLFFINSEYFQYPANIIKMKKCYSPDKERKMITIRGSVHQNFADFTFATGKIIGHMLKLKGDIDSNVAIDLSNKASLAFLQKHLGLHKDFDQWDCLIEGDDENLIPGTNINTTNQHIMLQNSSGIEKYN
PAFAH1B2 inh: PAFAH1B2 enzyme inhibitors, primary screen, biochemical, fluorescence polarization, human; recombinant PAFAH1B2, FP-rhodamine activity probe; inhibition, % at 3.39 µM; hit rate 1.2% among 340,000; Platelet-activating factor acetylhydrolase IB subunit alpha2 (Homo sapiens), P68402;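 active = inhibition above the mean of all tested compounds plus 3 SD, cut at about 24% in these data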
Large screens that a line does not name were inactive.

CCCn1c(C(C)Nc2nc(-c3cccc(Br)c3)cs2)nc2ccccc21 (configuration not stated)	VIM-2 inh 7.9
CC(C)CC(C(=O)Nc1oc(-c2ccco2)c(-c2ccco2)c1C#N)N1C(=O)c2ccccc2C1=O (configuration not stated)	pPAFAH inh 32
CSc1ccccc1NC(=O)c1ccc(N2CC3CC(C2)c2cccc(=O)n2C3)c(NC(=O)c2ccncc2)c1 (configuration not stated)	none
Cc1ccc([N+](=O)[O-])c(-c2n[nH]c(=S)n2-c2cccc(Cl)c2)c1	PAFAH1B2 inh 31
O=C(COC(=O)c1cc(S(=O)(=O)N2CCOCC2)ccc1F)NC1CCCCC1	none (no result: IMP-1 inh, VIM-2 inh)
Oc1c(Cl)cc(Cl)cc1C=Nc1ccccc1N1CCCC1	pPAFAH inh 30 (no result: PAFAH2 inh, PAFAH1B3 inh, PAFAH1B2 inh)
CC(NC(=O)/C=C/c1cnc2ccccc2n1)C12CC3CC(CC(C3)C1)C2 (configuration not stated)	PAFAH1B2 inh 24
CCS(=O)(=O)c1ccc(O)c(NC(=O)COc2ccc(OC)cc2)c1	none
O=C(O)c1ccccc1Nc1ccnc(C(F)(F)F)c1	none
O=C1CSC(c2ccc(Cl)cc2)N1c1cccnc1 (configuration not stated)	PAFAH1B2 inh 25.0
O=C(O)c1cccc2c1C(=O)c1cccc3snc-2c13	VIM-2 inh 8.3
CCc1c(C)nc2nc(SCc3ccccc3)[nH]n2c1=O	none
O=C(COC(=O)c1ccc(Br)o1)Nc1ncc([N+](=O)[O-])s1	pPAFAH inh 27 (no result: IMP-1 inh, VIM-2 inh)
COC(=O)C1=C(Nc2ccccc2NS(=O)(=O)c2ccc(C(F)(F)F)cc2Cl)CSC1	PAFAH1B2 inh 28.2
Cc1ccc(C(=O)COC(=O)c2c(C)cc(=O)oc2C)cc1[N+](=O)[O-]	none
Cc1[nH]c2ccccc2c1Cc1nnc(SCC(N)=O)o1	IMP-1 inh 9.6
O=C(O)c1ccn2c(C(=O)c3ccccc3)c(-c3ccccc3)cc2c1	PAFAH1B2 inh 38.0
COc1cccc(-c2nc(-c3ccccc3)[nH]c(=O)c2C#N)c1	none
Cc1cc(NC(=S)N(Cc2ccc(Br)cc2)Cc2ccc(C(=O)O)cc2)ccc1Cl	PAFAH1B2 inh 32
Cc1ccsc1C(=O)OCC(=O)NC1CCS(=O)(=O)C1 (configuration not stated)	none
O=C(CCN1C(=O)/C(=C/c2ccccc2F)SC1=S)N[C@@H](CO)Cc1ccccc1	PAFAH1B2 inh 38
CCCCn1c(CCC(=O)O)nc2cc(S(=O)(=O)N3CCCC3)ccc21	none (no result: IMP-1 inh, VIM-2 inh)
CCOC(=O)c1c(NC(=O)/C=C\C(=O)O)sc(C)c1-c1ccccc1	none
CCCCNc1c(-c2ccc(SC(C)CC)cc2)nc2cnccn12 (configuration not stated)	PAFAH1B3 inh 27, pPAFAH inh 34 (no result: IMP-1 inh, VIM-2 inh)
CN(Cc1ccccc1)C(=O)C1CCN(S(=O)(=O)c2ccc3nc4c(c(C(=O)O)c3c2)CCCC4)CC1	IMP-1 inh 5.5
O=C(Nc1nnc(SCc2ccc(F)cc2)s1)C1CC(=O)N(c2ccc3c(c2)OCCO3)C1 (configuration not stated)	pPAFAH inh 26.0
CCN(CC)CCCN=C1N[C@@H](c2cccc(C(F)(F)F)c2)C(C(=O)OC)=C(C)N1CC	none (no result: IMP-1 inh, VIM-2 inh)
Fc1ccc(CSc2ccc3nnc(-c4ccccn4)n3n2)cc1	VIM-2 inh 9.3
Cc1ccc(S(=O)(=O)Nc2nnc(CC(C)(C)C)s2)cc1	none
CC(C)Cc1ccc(CN2CCCC(NC(=O)CSc3nncn3C)C2)cc1 (configuration not stated)	none
Cc1ccc(N2C(=O)c3cccc(Oc4ccc(Cl)cc4)c3C2=O)c(C)c1	none
Cc1nnc2ccc(-c3ccc(NS(=O)(=O)c4ccc(Cl)s4)cc3)nn12	pPAFAH inh 26 (no result: IMP-1 inh, VIM-2 inh)
O=Cc1ccc(O)c(O)c1	none
Cc1ccc(NC(=O)CC(=O)c2ccc([N+](=O)[O-])cc2)cc1S(=O)(=O)Nc1cccc(Cl)c1	PAFAH1B2 inh 27
CN(C)CCCCOc1ccc(Br)cc1Cl	IMP-1 inh 24
CC(OC(=O)CCc1ccccc1)C(=O)Nc1ccc(Cl)cn1 (configuration not stated)	none (no result: IMP-1 inh, VIM-2 inh)
O=C(CSc1cccc2cccnc12)OCC(=O)c1ccc(Br)cc1	IMP-1 inh 5.3
Cc1ccc2c(c1)N(CC(=O)NCCCN1CCN(C)CC1)C(=O)CO2	none
CC(OC(=O)c1ccncc1)C(=O)Nc1ccc([N+](=O)[O-])cc1Cl (configuration not stated)	none
Cc1ccc(CSc2ncnc3c2cnn3Cc2ccccc2)cc1C	none
Cc1ccc(S(=O)(=O)NC2CC(C)(C)N(O)C(C)(C)C2)cc1	none (no result: IMP-1 inh, VIM-2 inh)
NS(=O)(=O)c1ccc(CCNC(=O)c2cc([N+](=O)[O-])ccc2N2CCOCC2)cc1	none (no result: IMP-1 inh, VIM-2 inh)
Cc1ccc2cc3cc(C(=O)NCCCN4CCCC4)oc3nc2c1	none
CCc1c(C)c2cc(Cl)c(O)c(CN(C)C)c2oc1=O	IMP-1 inh 7.6
Cc1ccc(S(=O)(=O)NNC(=O)c2cnn(-c3ccccc3)c2-n2cccc2)cc1	PAFAH1B2 inh 28
Cn1c(CNC(=O)CNS(=O)(=O)c2ccc(Cl)cc2)cc(=O)n(C)c1=O	none
Cc1cccc(NS(=O)(=O)c2cccc(C(=O)N3CCCC3)c2)c1	pPAFAH inh 27.4 (no result: IMP-1 inh, VIM-2 inh)
CC(C)N(C(=O)[C@H]1C[C@H](CC(=O)NCCC2=CCCCC2)C(=O)N2CCc3c([nH]c4cc(-c5ccco5)ccc34)[C@]12C)C(C)C	none (no result: IMP-1 inh, VIM-2 inh)
CCN(CC)S(=O)(=O)c1cccc(NC(=O)COC(=O)c2cncc(Br)c2)c1	none (no result: IMP-1 inh, VIM-2 inh)
CC(=O)c1ccc(NC(=O)c2ccc(NC(=O)c3ccco3)cc2)cc1	IMP-1 inh 19
COc1cc2c(cc1OC)C(c1ccccc1)CC2=O (configuration not stated)	IMP-1 inh 10
CCc1ccccc1Nc1nc(-c2cccnc2)cs1	none
Oc1ccc(N=Cc2ccc(O)c(O)c2)cc1	PAFAH1B3 inh 34.5, pPAFAH inh 33.6
CC(=O)c1ccc(NC(=O)c2cccc(N3C(=O)c4ccccc4C3=O)c2)cc1	IMP-1 inh 7.7

Screens: PubChem BioAssay, The Scripps Research Institute Molecular Screening Center
